This is an account of results in ChEMBL document CHEMBL1157830, “Terpenoids and a flavonoid glycoside from Acacia pennata leaves as hedgehog/GLI-mediated transcriptional inhibitors” (J Nat Prod, 2010).

Assay [1] is described as follows: Inhibition of Hh/GLI1-mediated transcription in human HaCaT cells expressing T-Rex system by luciferase reporter gene assay. The assay is classed as cell-based. The method, boiled down:
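HaCaT-GLI1-Luc cells (exogenous GLI1 under tetracycline control, T-REx) seeded at 2 × 10^5 per well. Compounds added after 12 h tetracycline induction, at 0.05% DMSO. GLI-dependent luciferase activity and cell viability read at the same time. n = 3, SD.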
A general note: Reporter assays use an easily measured gene product as a stand-in for the process of interest.

The subject of assay [2] is PANC-1. The assay can be described thus: Cytotoxicity against human PANC1 cells after 24 hrs by fluorimetric microculture cytotoxicity assay. In kind it is functional, cell-based. To be noted: PANC-1, 24 h. In a few lines: (§1)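 Cells plated at 1 × 10^4 per well in RPMI + 10% FBS and preincubated 24 h at 37 °C. Medium then replaced with fresh medium containing a range of compound concentrations at 0.05% DMSO. After 24 h exposure, proliferation measured by fluorometric microculture cytotoxicity assay (FMCA). n = 3, SD; IC50 reported.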

The next assay relates to DU-145. The assay can be described thus: Cytotoxicity against human DU145 cells after 24 hrs by fluorimetric microculture cytotoxicity assay. In kind it is functional, cell-based. To be noted: DU-145, 24 h. In a few lines:
as §1

A short description of assay [3]: Cytotoxicity against mouse C3H10T1/2 cells after 24 hrs by fluorimetric microculture cytotoxicity assay. To be noted: C3H 10T1/2, 24 h. The assay is classed as cell-based. The method, boiled down:
as §1

Assay [4] relates to HaCaT. Kind of assay: Inhibition of Hh/GLI1-mediated PTCH protein expression in human HaCaT cells expressing T-Rex system after 24 hrs by Western blot. In kind it is cell-based. In a few lines: (§2)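 HaCaT cells carrying tetracycline-inducible exogenous GLI1 plated at 2 × 10^6 per 10 cm dish for 12 h at 37 °C, then induced with 1 µg/mL tetracycline for 12 h. Medium removed and compounds added at various concentrations for 24 h. Lysates in Tris/NaCl/deoxycholate/EDTA buffer with protease inhibitor run on 5% and 12.5% SDS-PAGE. Immunoblot for PTCH, BCL-2 and GLI1 with ECL detection.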

Assay [5] deals with HaCaT. The assay can be described thus: Inhibition of Hh/GLI1-mediated Bcl2 protein expression in human HaCaT cells expressing T-Rex system after 24 hrs by Western blot. The assay is classed as cell-based. The method, boiled down:
as §2
A general note: In western blotting, separated proteins are transferred to a membrane and probed.

Assay [6] deals with PANC-1. The assay can be described thus: Inhibition of Hh/GLI1-mediated PTCH protein expression in human PANC1 cells after 24 hrs by Western blot. In kind it is cell-based. In a few lines:
(§3)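 PANC1 cells treated with compounds at various concentrations for 24 h. Lysates run on SDS-PAGE, transferred to PVDF and blocked 1 h in TBST with 5% milk. Primary antibodies (PTCH, BCL-2) 1 h at room temperature, secondary 1 h, then ECL detection. Same procedure as for the HaCaT blots.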

Assay [7] relates to PANC-1. Kind of assay: Inhibition of Hh/GLI1-mediated Bcl2 protein expression in human PANC1 cells after 24 hrs by Western blot. In kind it is cell-based. The method, boiled down: as §3
Assay [8] has as its system PANC-1. The assay can be described thus: Inhibition of Hh/GLI1-mediated PTCH mRNA expression in human PANC1 cells at 4 uM after 24 hrs by RT-PCR. In kind it is cell-based. In a few lines:
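Ptch mRNA from treated and untreated PANC1 cells reverse-transcribed with a two-step qRT-PCR kit. Real-time PCR: 50 °C 2 min, 95 °C 2 min, then 40 cycles of 95 °C 15 s and 60 °C 30 s. Compared with an untreated control; cyclopamine included as positive control.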

In assay [9] the test system is PANC-1. Kind of assay: Inhibition of Hh/GLI1-mediated PTCH mRNA expression in human PANC1 cells at 2 and 4 uM after 24 hrs by RT-PCR.
For assay [10], the system named is PANC-1. Kind of assay: Inhibition of Hh/GLI1-mediated PTCH mRNA expression in human PANC1 cells at 0.2 uM after 24 hrs by RT-PCR. In kind it is cell-based. In a few lines:
(§4)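 PANC1 cells treated, with untreated cells as control. Ptch mRNA was reverse transcribed with a two-step qRT-PCR kit and quantified by real-time PCR: 50 °C for 2 min, 95 °C for 2 min, then 40 cycles of 95 °C for 15 s and 60 °C for 30 s. Expression was compared with the untreated control.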

Assay [11] relates to PANC-1. The assay can be described thus: Inhibition of Hh/GLI1-mediated PTCH mRNA expression in human PANC1 cells at 0.4 uM after 24 hrs by RT-PCR. In kind it is cell-based. In a few lines:
as §4

Each structure is given as a SMILES string. Activity calls are given as the source filed them. The rule behind the calls is not given here.

For orientation: IC50 means the concentration needed to halve the response being measured. Take `COC(=O)[C@]1(C)CCC[C@]2(C)c3cc4occc4c(C)c3C[C@@H](OC(C)=O)[C@@H]12` [TAEPEENIN D]: the IC50 in assay [1] is 1.6 µM; in the assay with PANC-1 [2], 3.2 µM; in the assay on DU-145, 3.4 µM; in [3] it was over 100 µM. In addition, the inhibition entry in the assay on HaCaT [4], with HaCaT [5], in the assay with PANC-1 [6] and with PANC-1 [7] was “Dose-dependent effect” each time. Moreover, the inhibition result with PANC-1 [8] and with PANC-1 [9] was “Active” in each case.
For the compound `CC1=C2C[C@H]3[C@@H](CC=C4C[C@@H](O)CC[C@@]43C)[C@@H]2CC[C@]12O[C@@H]1C[C@H](C)CN[C@H]1[C@H]2C`, the inhibition entry in the assay with PANC-1 [10] and with PANC-1 [11] was “Active” throughout.
Take `CC1=C(C)[C@@]2(C)CCCC(C)(C)[C@@H]2CC1`: the IC50 in assay [1] is 13.5 µM; with PANC-1 [2], 15.1 µM; in the assay on DU-145, 23.2 µM; in assay [3], over 100 µM. Further, the inhibition result with HaCaT [4], in the assay with HaCaT [5], in the assay with PANC-1 [6] and with PANC-1 [7] was “Dose-dependent effect” each time.
